# Experimental data: ChEMBL document CHEMBL1141184, “Synthesis and biological study of a new series of 4'-demethylepipodophyllotoxin derivatives” (J Med Chem, 2005)
# Tests used:
# L1210 [1] = experiment: Percentage of L1210 cells in the G2M phase after treatment with compound at 25 uM concentration expressed as cell cycle effect; format: functional, Mus musculus
# Procedure, shortened: (§1)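 L1210 cells at 2.5×10^5 cells/mL exposed 21 h to the compound; fixed in 70% ethanol, stained 30 min at 20 °C in D-PBS with 100 µg/mL RNase A and 25 µg/mL propidium iodide; 10^4 cells per sample by flow cytometry; value is % of cells in G2M.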
# L1210 [2] = experiment: Inhibition of L1210 cell proliferation in cytotoxic assay; format: functional, cell-based; details: Mus musculus
# Procedure, shortened: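 Murine L1210 leukaemia cells (nonadherent, exponential growth) in RPMI 1640 with 10% FCS, 2 mM glutamine, 10 mM HEPES pH 7.4; 48 h exposure to serial dilutions (compounds from 5 mM DMSO stock diluted in water). MTT added for 4 h at 37 °C, formazan dissolved in DMSO, OD 540 nm; IC50 by linear regression on linear part of dose–response; triplicate.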
# [3] = biological target: DNA topoisomerase 2-alpha (Homo sapiens) (UniProt P11388); experiment: Inhibition of human DNA topoisomerase II alpha as percent linear DNA after treatment with 20 uM
# L1210 [4] = experiment: Percentage of L1210 cells in the G2M phase after treatment with compound at 2.5 uM concentration expressed as cell cycle effect; format: functional, Mus musculus; procedure, shortened: as §1
# P388 = experiment: Maximum tolerated dose value on day 1 against mouse P388 leukemia cells; format: functional
# Procedure, shortened: (§2)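 B6D2F1 mice inoculated ip with 10^6 P388 cells (day 0), single iv dose on day 1. MTD = highest dose without toxic death and/or >20% weight loss. T/C (%) = median survival time treated/control ×100.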
# Mus musculus [5] = species on record: Mus musculus; experiment: Percent median survival time to that of control in mice on day 1; format: functional; procedure, shortened: as §2
# Mus musculus [6] = species on record: Mus musculus; experiment: Percent median survival time to that of control in mice on days 14,21 and 28; format: functional
# Procedure, shortened: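 BALB/c nude mice given 10^6 A549 cells orthotopically into left pleural space under anaesthesia; iv treatment on days 14, 21 and 28 after implantation. MTD = dose without toxic death and/or >20% weight loss; T/C (%) = median survival time treated/control ×100.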
# A549 = experiment: Maximum tolerated dose after treatment on days 14, 21, and 28 against human A549 non-small-cell lung carcinoma
# L1210 [7] = experiment: Percentage of L1210 cells in the G2M phase after treatment with compound at 0.1 uM concentration expressed as cell cycle effect; format: functional, Mus musculus; procedure, shortened: as §1
# L1210 [8] = experiment: Percentage of L1210 cells in the G2M phase after treatment with compound at 1 uM concentration expressed as cell cycle effect; format: functional, Mus musculus; procedure, shortened: as §1
# L1210 [9] = experiment: Percentage of L1210 cells in the G2M phase after treatment with compound at 10 uM concentration expressed as cell cycle effect; format: functional, Mus musculus; procedure, shortened: as §1
# Sequence of DNA topoisomerase 2-alpha (Homo sapiens) (P11388 whole entry): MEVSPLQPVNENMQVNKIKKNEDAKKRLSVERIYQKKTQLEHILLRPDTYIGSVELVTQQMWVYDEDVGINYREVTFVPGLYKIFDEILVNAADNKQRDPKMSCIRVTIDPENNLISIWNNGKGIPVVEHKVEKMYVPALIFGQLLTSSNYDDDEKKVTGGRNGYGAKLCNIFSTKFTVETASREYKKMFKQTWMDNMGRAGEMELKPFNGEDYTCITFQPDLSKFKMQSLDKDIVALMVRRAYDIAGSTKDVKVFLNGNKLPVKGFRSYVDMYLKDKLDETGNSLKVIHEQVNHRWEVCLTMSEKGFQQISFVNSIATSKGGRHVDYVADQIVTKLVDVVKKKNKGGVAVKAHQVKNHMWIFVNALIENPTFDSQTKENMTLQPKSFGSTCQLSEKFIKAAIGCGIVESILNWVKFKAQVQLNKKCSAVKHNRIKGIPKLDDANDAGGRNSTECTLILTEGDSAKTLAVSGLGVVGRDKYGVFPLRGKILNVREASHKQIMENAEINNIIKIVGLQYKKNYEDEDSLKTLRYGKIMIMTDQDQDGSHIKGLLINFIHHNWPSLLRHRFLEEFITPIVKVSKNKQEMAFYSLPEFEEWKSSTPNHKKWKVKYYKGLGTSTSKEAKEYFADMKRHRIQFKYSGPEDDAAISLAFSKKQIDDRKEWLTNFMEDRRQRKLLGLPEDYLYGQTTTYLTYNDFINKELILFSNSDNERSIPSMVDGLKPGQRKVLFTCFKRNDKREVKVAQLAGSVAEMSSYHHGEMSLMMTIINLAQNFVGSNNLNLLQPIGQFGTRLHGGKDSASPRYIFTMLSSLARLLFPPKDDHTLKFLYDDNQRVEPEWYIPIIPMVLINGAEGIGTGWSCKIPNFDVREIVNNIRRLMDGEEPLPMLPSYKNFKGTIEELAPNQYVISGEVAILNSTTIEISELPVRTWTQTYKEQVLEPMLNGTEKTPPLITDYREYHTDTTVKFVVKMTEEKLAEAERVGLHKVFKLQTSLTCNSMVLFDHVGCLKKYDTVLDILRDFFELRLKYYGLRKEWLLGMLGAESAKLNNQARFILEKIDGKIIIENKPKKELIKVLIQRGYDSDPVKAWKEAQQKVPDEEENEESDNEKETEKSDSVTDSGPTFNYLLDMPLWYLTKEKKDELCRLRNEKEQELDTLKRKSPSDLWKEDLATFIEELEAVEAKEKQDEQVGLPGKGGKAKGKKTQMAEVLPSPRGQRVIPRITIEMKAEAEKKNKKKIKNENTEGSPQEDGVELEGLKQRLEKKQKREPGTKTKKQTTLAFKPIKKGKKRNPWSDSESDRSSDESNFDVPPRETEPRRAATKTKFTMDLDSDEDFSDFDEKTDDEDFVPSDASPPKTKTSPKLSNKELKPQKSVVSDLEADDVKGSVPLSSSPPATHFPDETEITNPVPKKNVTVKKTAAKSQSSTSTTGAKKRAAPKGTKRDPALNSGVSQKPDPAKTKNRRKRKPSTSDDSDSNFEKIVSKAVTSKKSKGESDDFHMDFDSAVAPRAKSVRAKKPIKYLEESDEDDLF
Structure (SMILES),IC50 (L1210 [2]),percent linear DNA [3],further results
COc1cc([C@@H]2c3cc4c(cc3[C@@H](OC(=O)N(C)CCN(C)C)[C@H]3C(=O)OC[C@H]23)OCO4)cc(OC)c1O,5.2 µM,0%,Activity (L1210 [1]): 77%
COc1cc([C@@H]2c3cc4c(cc3[C@@H](OC(=O)N(C)CCCN(C)C)[C@H]3C(=O)OC[C@H]23)OCO4)cc(OC)c1O,21 µM,0%,–
COc1cc([C@@H]2c3cc4c(cc3[C@@H](O[C@@H]3O[C@@H]5CO[C@@H](C)O[C@H]5[C@H](O)[C@H]3O)[C@H]3COC(=O)[C@H]23)OCO4)cc(OC)c1O [ETOPOSIDE],–,50%,Activity (L1210 [4]): 76%; MTD (P388): 100 mg/kg; T/C (Mus musculus [5]): 233%; T/C (Mus musculus [6]): 131%; MTD (A549): 70 mg/kg
COc1cc([C@@H]2c3cc4c(cc3[C@@H](OC(=O)NCCN(C)C)C3COC(=O)[C@@H]32)OCO4)cc(OC)c1O (stereo not given in full),0.038 µM,56%,Activity (L1210 [7]): 67%; MTD (P388): 6.25 mg/kg; T/C (Mus musculus [5]): 192%; T/C (Mus musculus [6]): 151%; MTD (A549): 6.25 mg/kg
COc1cc([C@@H]2c3cc4c(cc3[C@@H](OC(=O)NCCN(C)C)[C@H]3C(=O)OC[C@H]23)OCO4)cc(OC)c1O,0.088 µM,64%,MTD (P388): 12.5 mg/kg; T/C (Mus musculus [5]): 214%; T/C (Mus musculus [6]): 152%; Activity (L1210 [8]): 83%; MTD (A549): 6.25 mg/kg
COc1cc([C@@H]2c3cc4c(cc3[C@@H](OC(=O)N(C)CCCN)C3COC(=O)[C@@H]32)OCO4)cc(OC)c1O (stereo not given in full),0.24 µM,8%,–
COc1cc([C@@H]2c3cc4c(cc3[C@@H](OC(=O)NCCCN)[C@H]3C(=O)OC[C@H]23)OCO4)cc(OC)c1O,4.3 µM,0%,–
COc1cc([C@@H]2c3cc4c(cc3[C@@H](OC(=O)NCCCN(C)C)[C@H]3C(=O)OC[C@H]23)OCO4)cc(OC)c1O,1.4 µM,0%,Activity (L1210 [9]): 65%
COc1cc([C@@H]2c3cc4c(cc3[C@@H](CCN(C)CCN(C)C)C3COC(=O)[C@@H]32)OCO4)cc(OC)c1O (stereo not given in full),0.6 µM,57%,Activity (L1210 [4]): 75%
COc1cc([C@@H]2c3cc4c(cc3[C@@H](OC(=O)N(C)CCN(C)C)C3COC(=O)[C@@H]32)OCO4)cc(OC)c1O (stereo not given in full),1.7 µM,27%,Activity (L1210 [4]): 77%; MTD (P388): 50 mg/kg; T/C (Mus musculus [5]): 182%; T/C (Mus musculus [6]): 102%; MTD (A549): 25 mg/kg
COc1cc([C@@H]2c3cc4c(cc3[C@@H](OC(=O)N(C)CCCN(C)C)C3COC(=O)[C@@H]32)OCO4)cc(OC)c1O (stereo not given in full),0.96 µM,17%,–
COc1cc([C@@H]2c3cc4c(cc3[C@@H](OCNCCN(C)C)C3COC(=O)[C@@H]32)OCO4)cc(OC)c1O (stereo not given in full),27.9 µM,–,–
COc1cc([C@@H]2c3cc4c(cc3[C@@H](OC(=O)NCCCN)C3COC(=O)[C@@H]32)OCO4)cc(OC)c1O (stereo not given in full),1.3 µM,38%,–
COc1cc([C@@H]2c3cc4c(cc3[C@@H](OC(=O)NCCCN(C)C)C3COC(=O)[C@@H]32)OCO4)cc(OC)c1O (stereo not given in full),0.34 µM,58%,Activity (L1210 [8]): 72%
